ChEMBL document CHEMBL1157040, “Anti-HSV-1 activity and mechanism of action of some new synthesized substituted pyrimidine, thiopyrimidine and thiazolopyrimidine derivatives” (2010)

What was measured:
Assay type in all cases: functional
Conditions in all cases: Human alphaherpesvirus 1, Vero
Human alphaherpesvirus 1 [1] = test: Antiviral activity against HSV1 infected in african green monkey Vero cells assessed as inhibition of plaque formation at 2 ug/mL after 1 hr relative to control
Procedure, shortened: (§1)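 Plaque reduction in Vero cells (DMEM, 10% FBS, pH 7.2–7.4). Virus–compound mixture inoculated onto monolayer for 1 h adsorption. Overlay of DMEM with 2% agarose, incubated at 37 °C until plaques formed. Fixed with 10% formalin for 2 h and stained with crystal violet. % inhibition = (untreated count − treated count)/untreated count × 100.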

Human alphaherpesvirus 1 [2] = test: Antiviral activity against HSV1 infected in african green monkey Vero cells assessed as inhibition of plaque formation at 5 ug/mL after 1 hr relative to control; procedure, shortened: as §1
Human alphaherpesvirus 1 [3] = test: Antiviral activity against HSV1 infected in african green monkey Vero cells assessed as reduction of plaque formation at 40 ug/mL treated 1 hr after infection measured after 1 hr by replication assay relative to control
Procedure, shortened: (§2)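 Replication format. Vero cells seeded at 10⁵ cells/ml and grown 2 days at 37 °C. Infected with HSV-1 at 10⁴ PFU/well for 1 h at 37 °C, then unadsorbed virus washed off three times with supplement-free medium. Plaques formed, fixed, stained and counted. % reduction calculated against infected control wells.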

Human alphaherpesvirus 1 [4] = test: Antiviral activity against HSV1 infected in african green monkey Vero cells assessed as reduction of plaque formation at 30 ug/mL pretreated 2 hrs before infection measured after 1 hr by adsorption assay relative to control
Procedure, shortened: (§3)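 Adsorption format. Vero cells seeded at 10⁵ cells/ml and grown 2 days at 37 °C. Compound in supplement-free medium coincubated with cells for 2 h at 4 °C, then washed three times. HSV-1 at 10⁴ PFU/well added to pretreated cells for 1 h. Agarose–DMEM overlay, 37 °C until plaques, formalin fix and crystal violet stain. % plaque reduction calculated against untreated infected cells.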

Human alphaherpesvirus 1 [5] = test: Antiviral activity against HSV1 infected in african green monkey Vero cells assessed as reduction of plaque formation at 30 ug/mL pretreated 1 hr before infection measured after 1 hr by virucidal assay relative to control
Procedure, shortened: (§4)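 Virucidal format. 10⁷ PFU HSV-1 in serum-free DMEM mixed with compound for 1 h. Mixture serially diluted 10-fold three times, and each dilution applied to Vero monolayers (10⁵ cells/ml, grown 2 days) for 1 h. DMEM overlay added, incubated at 37 °C, fixed and stained. % plaque reduction calculated against virus not pretreated with compound.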

Human alphaherpesvirus 1 [6] = test: Antiviral activity against HSV1 infected in african green monkey Vero cells assessed as reduction of plaque formation at 30 ug/mL treated 1 hr after infection measured after 1 hr by replication assay relative to control; procedure, shortened: as §2
Human alphaherpesvirus 1 [7] = test: Antiviral activity against HSV1 infected in african green monkey Vero cells assessed as reduction of plaque formation at 40 ug/mL pretreated 2 hrs before infection measured after 1 hr by adsorption assay relative to control; procedure, shortened: as §3
Human alphaherpesvirus 1 [8] = test: Antiviral activity against HSV1 infected in african green monkey Vero cells assessed as reduction of plaque formation at 20 ug/mL treated 1 hr after infection measured after 1 hr by replication assay relative to control; procedure, shortened: as §2
Human alphaherpesvirus 1 [9] = test: Antiviral activity against HSV1 infected in african green monkey Vero cells assessed as reduction of plaque formation at 20 ug/mL pretreated 2 hrs before infection measured after 1 hr by adsorption assay relative to control; procedure, shortened: as §3
Human alphaherpesvirus 1 [10] = test: Antiviral activity against HSV1 infected in african green monkey Vero cells assessed as reduction of plaque formation at 20 ug/mL pretreated 1 hr before infection measured after 1 hr by virucidal assay relative to control; procedure, shortened: as §4

SMILES | inhibition at 2 µg/mL (Human alphaherpesvirus 1 [1]) | inhibition at 5 µg/mL (Human alphaherpesvirus 1 [2]) | also measured
COc1ccc(C2C(=O)C(c3ccc4c(c3)CCCC4)N=C3SCC(=O)N32)cc1OC (stereo not given) | 0% | 0% | –
COc1ccc(C2NC(SC(C(C)=O)C(C)=O)=NC(c3ccc4c(c3)CCCC4)C2=O)cc1OC (stereo not given) | 90% | 95% | inhibition at 40 µg/mL (Human alphaherpesvirus 1 [3]): 0%; inhibition at 30 µg/mL (Human alphaherpesvirus 1 [4]): 0%; inhibition at 30 µg/mL (Human alphaherpesvirus 1 [5]): 28%; inhibition at 30 µg/mL (Human alphaherpesvirus 1 [6]): 0%; inhibition at 40 µg/mL (Human alphaherpesvirus 1 [7]): 0%
COc1ccc(C2OC2C(=O)c2ccc3c(c2)CCCC3)cc1OC (stereo not given) | 24% | 57% | –
Cc1ccc(C2C(O)C(c3ccc4c(c3)CCCC4)=NN2c2ccccc2)cc1 (stereo not given) | 76% | 76% | –
COc1ccc(C2C(=O)C(c3ccc4c(c3)CCCC4)N=C3SC(C(C)=O)=C(C)N32)cc1OC (stereo not given) | 0% | 14% | –
COc1ccc(C2C(=O)C(c3ccc4c(c3)CCCC4)N=C3SC(C)C(=O)N32)cc1OC (stereo not given) | 90% | 100% | inhibition at 30 µg/mL (Human alphaherpesvirus 1 [4]): 0%; inhibition at 30 µg/mL (Human alphaherpesvirus 1 [5]): 95%; inhibition at 20 µg/mL (Human alphaherpesvirus 1 [8]): 60%; inhibition at 30 µg/mL (Human alphaherpesvirus 1 [6]): 80%; inhibition at 20 µg/mL (Human alphaherpesvirus 1 [9]): 0%; inhibition at 20 µg/mL (Human alphaherpesvirus 1 [10]): 92%
COc1ccc(C2C(=O)C(c3ccc4c(c3)CCCC4)N=c3s/c(=C/c4ccc(Cl)cc4)c(=O)n32)cc1OC (stereo not given) | 0% | 0% | –
Cc1ccc(C2OC2C(=O)c2ccc3c(c2)CCCC3)cc1 (stereo not given) | 0% | 0% | –
O=C(c1ccc2c(c1)CCCC2)C1OC1c1ccc(Br)cc1 (stereo not given) | 30% | 18% | –
Cc1ccc(-c2cc(-c3ccc4c(c3)CCCC4)nn2-c2ccccc2)cc1 | 3% | 26% | –
Cc1ccc(C2NC(=S)NC(c3ccc4c(c3)CCCC4)C2=O)cc1 (stereo not given) | 0% | 66% | –
COc1ccc(C2NC(=S)NC(c3ccc4c(c3)CCCC4)C2=O)cc1OC (stereo not given) | 27% | 54% | –
O=C(c1ccc2c(c1)CCCC2)C1OC(c2ccc(Br)cc2)C(C(=O)c2ccc3c(c2)CCCC3)OC1c1ccc(Br)cc1 (stereo not given) | 0% | 0% | –
COc1ccc(C2C(=O)C(c3ccc4c(c3)CCCC4)N=C3SCCC(=O)N32)cc1OC (stereo not given) | 3% | 30% | –
COc1ccc(C2NC(=O)NC(c3ccc4c(c3)CCCC4)C2=O)cc1OC (stereo not given) | 33% | 21% | –
Cc1ccc(C2NC(=N)NC(c3ccc4c(c3)CCCC4)C2=O)cc1 (stereo not given) | 4% | 0% | –
CCOC(=O)SC1=NC(c2ccc3c(c2)CCCC3)C(=O)C(c2ccc(OC)c(OC)c2)N1 (stereo not given) | 61% | 19% | –
